In ChEMBL document CHEMBL4270600, “Pyrazinyl ureas revisited: 1-(3-(Benzyloxy)pyrazin-2-yl)-3-(3,4-dichlorophenyl)urea, a new blocker of Aβ-induced mPTP opening for Alzheimer's disease” (Eur J Med Chem, 2018):

Legend:
[1] = biological target: Peptidyl-prolyl cis-trans isomerase F, mitochondrial (Mus musculus) (UniProt Q99KR7); assay: Blockade of amyloid beta (1 to 42)-induced cypD-mediated mPTP opening in mouse HT22 cells assessed as green to red fluorescence ratio at 5 uM preincubated for 10 mins followed by amyloid beta (1 to 42) addition measured at 1 hr time interval for 3 hrs by JC-1 staining based fluorescence assay (reference value: 100%); format: cell-based
Chain of Peptidyl-prolyl cis-trans isomerase F, mitochondrial (Mus musculus) (Q99KR7 whole entry): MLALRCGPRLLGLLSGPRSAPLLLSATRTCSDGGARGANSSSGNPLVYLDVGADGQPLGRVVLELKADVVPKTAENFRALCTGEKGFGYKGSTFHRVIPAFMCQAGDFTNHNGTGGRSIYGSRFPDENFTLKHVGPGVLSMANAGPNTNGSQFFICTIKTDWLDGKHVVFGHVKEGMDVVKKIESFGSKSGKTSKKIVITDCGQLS
Procedure, shortened: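 HT-22 mouse hippocampal cells were grown in DMEM with 10% FBS and seeded at 30,000/well the day before. They were loaded with 7.5 μM JC-1 (final) in phenol red-free Opti-MEM for 1 h 15 min at 37 °C, then PBS-washed. Test agent at 5 μM in Opti-MEM was added for 10 min at 37 °C, then 5 μM Aβ1–42 solution. Red (ex 530/em 580) and green (ex 485/em 530) fluorescence was read hourly for 3 h. The green/red ratio was expressed as percent change normalized to vehicle control (100%), from duplicate averages.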

HT-22 [2] = assay: Induction of mitochondrial energy production impairment in mouse HT22 cells assessed as ATP production at 5 uM after 7 hrs by luciferase reporter gene assay relative to control; format: cell-based; settings: ht-22, 7 h
Procedure, shortened: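 HT-22 cells were seeded at 10,000/well the day before. Test agent was added as a 10 μM solution (25 μL) without Aβ and incubated 7 h at 37 °C. Cells were PBS-washed and lysed in 1% Triton X-100/TBST, and protein was measured by BCA. Equal lysate amounts were assayed for ATP by luciferase kit. Levels were expressed relative to vehicle control, from duplicate averages.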

HT-22 [3] = assay: Neuroprotection against amyloid beta (1 to 42)-induced deterioration of mitochondrial ATP production in mouse HT22 cells assessed as ATP recovery at 5 uM preincubated for 10 mins followed by amyloid beta (1 to 42) addition and measured after 7 hrs by luciferase reporter gene assay relative to control; format: functional
Procedure, shortened: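 HT-22 cells were seeded at 10,000/well the day before. Test agent was added as a 10 μM solution (25 μL) for 10 min at 37 °C, then 25 μL of 10 μM Aβ1–42 solution, followed by 7 h at 37 °C. Lysates (1% Triton X-100/TBST) were equalized by BCA protein and assayed for ATP with a luciferase kit. Vehicle control was subtracted, and percent recovery was calculated against Aβ-treated vehicle control, from duplicate averages.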

[4] = Cytotoxicity against mouse HT22 cells assessed as cell viability at 5 uM after 24 hrs by MTT assay relative to control; format: cell-based, HT-22; settings: read-out: Activity
Procedure, shortened: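 HT-22 cells were seeded at 5000/well and treated with 5 μM test agent for 24 h at 37 °C. MTT was added for 2 h at 37 °C. Formazan was dissolved in 10% Triton X-100 in isopropanol with 0.1 M HCl for 1 h at room temperature. Absorbance was read at 570 nm, vehicle control subtracted, and viability expressed as percent of control, from duplicate averages.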

[5] = biological target: Voltage-gated inwardly rectifying potassium channel KCNH2 (Homo sapiens, UniProt Q12809); assay: Displacement of [3H]-astemizole from human ERG expressed in HEK293 cell membranes after 1 hr by microbeta counting method
Chain of Voltage-gated inwardly rectifying potassium channel KCNH2 (Q12809 whole entry): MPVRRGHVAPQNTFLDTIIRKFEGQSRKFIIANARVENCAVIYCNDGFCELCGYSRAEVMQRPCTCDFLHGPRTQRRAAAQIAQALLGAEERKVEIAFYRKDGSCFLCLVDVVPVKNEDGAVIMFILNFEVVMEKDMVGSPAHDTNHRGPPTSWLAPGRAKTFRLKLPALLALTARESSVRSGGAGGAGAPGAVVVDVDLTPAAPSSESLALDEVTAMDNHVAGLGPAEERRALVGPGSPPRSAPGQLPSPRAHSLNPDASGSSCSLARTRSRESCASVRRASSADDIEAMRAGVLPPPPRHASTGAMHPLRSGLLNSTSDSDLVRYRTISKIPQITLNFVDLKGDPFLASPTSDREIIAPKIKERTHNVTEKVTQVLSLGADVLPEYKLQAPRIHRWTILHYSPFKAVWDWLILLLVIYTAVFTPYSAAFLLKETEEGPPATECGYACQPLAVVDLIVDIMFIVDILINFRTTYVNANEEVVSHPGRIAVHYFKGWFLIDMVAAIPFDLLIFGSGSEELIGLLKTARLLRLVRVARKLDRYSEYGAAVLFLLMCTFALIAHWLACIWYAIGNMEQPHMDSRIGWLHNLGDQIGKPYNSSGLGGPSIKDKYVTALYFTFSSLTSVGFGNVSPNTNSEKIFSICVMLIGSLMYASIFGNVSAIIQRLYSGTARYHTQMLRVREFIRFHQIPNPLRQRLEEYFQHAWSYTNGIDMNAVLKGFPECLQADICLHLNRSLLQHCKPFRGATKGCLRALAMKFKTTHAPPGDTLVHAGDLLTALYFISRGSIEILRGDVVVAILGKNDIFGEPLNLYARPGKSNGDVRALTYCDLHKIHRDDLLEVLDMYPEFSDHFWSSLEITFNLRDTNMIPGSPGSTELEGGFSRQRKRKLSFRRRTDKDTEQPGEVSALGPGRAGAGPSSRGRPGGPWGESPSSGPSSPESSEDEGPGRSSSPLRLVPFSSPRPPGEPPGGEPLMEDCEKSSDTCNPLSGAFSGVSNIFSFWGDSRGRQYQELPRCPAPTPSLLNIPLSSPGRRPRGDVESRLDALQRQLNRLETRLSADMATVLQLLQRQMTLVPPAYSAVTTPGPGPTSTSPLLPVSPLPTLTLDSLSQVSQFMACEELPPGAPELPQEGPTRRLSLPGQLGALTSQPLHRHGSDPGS
Procedure, shortened: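 Radioligand binding used 2.5 µg HEK-293 membranes expressing human ERG in 50 mM Hepes pH 7.4, 60 mM KCl, 0.1% BSA, with 4 nM [³H]astemizole. Incubation was 1 h at room temperature, followed by filtration through PEI-presoaked filtermat and scintillation counting. Non-specific binding was defined with 0.1 µM astemizole. Each competitor was tested at 5–6 concentrations in duplicate tubes, with isotherms from two assays.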

| SMILES | Ratio [1] [%] | Activity (HT-22 [2]) [%] | Activity (HT-22 [3]) [%] | viability at 24 h, 5 µM [4] [%] | IC50 [5] [µM] |
| --- | --- | --- | --- | --- | --- |
| O=C(Nc1cccc(Cl)c1)Nc1nccnc1OCc1cccc(F)c1 | 39 | – | – | – | – |
| CC(C)(C)CC(C)(C)NC(=O)Nc1nccnc1OCc1ccc(Cl)cc1 | 35 | 85.7 | -1.7 | – | – |
| O=C(Nc1cccc(Cl)c1)Nc1nccnc1OCc1cccc(Cl)c1 | 29 | 85.4 | -3.5 | – | – |
| O=C(NCCCl)Nc1nccnc1OCc1ccccc1Cl | 72 | – | – | – | – |
| O=C(Nc1ccccc1)Nc1nccnc1OCc1cccc(F)c1 | 30 | – | – | – | – |
| CN1CCN(CCNC(=O)Nc2nccnc2OCc2cccc(Cl)c2)CC1 | 34 | 96.1 | 17.7 | – | – |
| O=C(Nc1nccnc1OCc1ccc(Cl)cc1)Nc1cccc2ccccc12 | 60 | – | – | – | – |
| CC(C)(C)NC(=O)Nc1nccnc1OCc1ccccc1Cl | 28 | 55.3 | – | – | – |
| O=C(Nc1ccccc1)Nc1nccnc1OCc1ccccc1 | 44 | – | – | – | – |
| O=C(NCCN1CCNCC1)Nc1nccnc1OCc1ccccc1Cl | 37 | 70 | – | – | – |
| O=C(NCCCl)Nc1nccnc1OCc1ccccc1 | 53 | – | – | – | – |
| CC(C)(C)CC(C)(C)NC(=O)Nc1nccnc1OCc1cccc(F)c1 | 29 | 98.9 | 32.9 | – | – |
| O=C(NCc1ccccc1)Nc1nccnc1OCc1ccccc1Cl | 33 | 96.9 | 71.3 | 84.8 | – |
| O=C(NCCCl)Nc1nccnc1OCc1cccc(Cl)c1 | 73 | – | – | – | – |
| CC(C)(C)CC(C)(C)NC(=O)Nc1nccnc1OCc1ccc(F)cc1 | 17 | – | – | – | – |
| CC(C)(C)NC(=O)Nc1nccnc1OCc1ccccc1 | 51 | – | – | – | – |
| CC(C)(C)CC(C)(C)NC(=O)Nc1nccnc1OCc1ccccc1 | 25 | 86 | -59 | – | – |
| CN1CCN(CCNC(=O)Nc2nccnc2OCc2ccccc2)CC1 | 43 | 97.2 | 0.7 | – | – |
| O=C(Nc1ccc(Cl)c(Cl)c1)Nc1nccnc1OCc1ccccc1 | 29 | 148.6 | 71.2 | 139 | 11.3 |
| CC(C)(C)CC(C)(C)NC(=O)Nc1nccnc1OCc1ccccc1Cl | 59 | – | – | – | – |
| NC(=O)CN1CCCC1=O [PIRACETAM] | – | 88 | 127 | – | – |
| CN1CCN(CCNC(=O)Nc2nccnc2OCc2ccccc2Cl)CC1 | 34 | – | – | – | – |
| O=C(Nc1ccccc1)Nc1nccnc1OCc1cccc(Cl)c1 | 59 | – | – | – | – |
| CC(C)(C)NC(=O)Nc1nccnc1OCc1cccc(F)c1 | 55 | – | – | – | – |
| O=C(Nc1ccccc1)Nc1nccnc1OCc1ccccc1Cl | 39 | 66.9 | – | – | – |
| O=C(Nc1cccc(F)c1)Nc1nccnc1OCc1cccc(Cl)c1 | 50 | – | – | – | – |
| O=C(Nc1cccc(Cl)c1)Nc1nccnc1OCc1ccccc1Cl | 55 | – | – | – | – |
| CCNC(=O)Nc1nccnc1OCc1cccc(Cl)c1 | 60 | – | – | – | – |
| O=C(Nc1nccnc1OCc1ccccc1)NC1CCCCCC1 | 33 | 103.4 | 45.7 | 59 | – |
